The record followed here is ChEMBL document CHEMBL3352534, “A prodrug strategy for the oral delivery of a poorly soluble HCV NS5B thumb pocket 1 polymerase inhibitor using self-emulsifying drug delivery systems (SEDDS)” (Bioorg Med Chem Lett, 2015).

Data set [1] relates to Canis familiaris. Put plainly: Oral bioavailability in dog assessed as (E)-3-(4-(1-(2-(5-chloropyrimidin-2-yl)-3-cyclopentyl-1-methyl-1H-indole-6-carboxamido)cyclobutanecarboxamido)-2-ethoxyphenyl)acrylic acid at 10 mg/kg using 10.6% PEG400, 5.4% Cremophor EL, 2.6% Labrasol, 1.4% Capmul MCM in water (80%) vehicle. The class given is ADME, organism-based, Canis lupus familiaris. As to conditions: in vivo.

Data set [2] is described as follows: Prodrug solubility in PEG400. The class given is ADME.
Data set [3] concerns Rattus norvegicus. As to the kind of experiment: Mean residence time in rat assessed as (E)-3-(4-(1-(2-(5-chloropyrimidin-2-yl)-3-cyclopentyl-1-methyl-1H-indole-6-carboxamido)cyclobutanecarboxamido)-2-ethoxyphenyl)acrylic acid at 2 mg/kg, iv. The class given is ADME, organism-based. Set-up: dose 2 mg/kg, route intravenous. Particulars: in vivo. The gist of the method: (§1)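 Overnight-fasted rats received 2 mg/kg IV in 70% PEG400:30% water, n = 3. Plasma parent drug was quantified after solid-phase extraction by HPLC-UV or LC/MS against blank-plasma calibration standards (LOQ 7–14 ng/mL). Noncompartmental analysis gave the PK parameters.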

Data set [4] relates to Rattus norvegicus. Put plainly: AUC in rat plasma at 10 mg/kg, po using 10.6% PEG400, 5.4% Cremophor EL, 2.6% Labrasol, 1.4% Capmul MCM in water (80%) vehicle. Format: ADME, organism-based. Details: dose 10 mg/kg, route oral. As to conditions: in vivo, BLD = below limit of detection. The procedure, abridged:
(§2)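 Fasted rats were given a single 10 mg/kg oral dose, with n = 3 per dose and route. Plasma was extracted by solid-phase extraction. Analysis used HPLC with diode-array UV (200–400 nm, peak height at best S/N) or LC/MS. Calibration standards were made in blank plasma, with LOQ 7–14 ng/mL. Parameters came from noncompartmental analysis.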

Data set [5] deals with Rattus norvegicus. As to the kind of experiment: Oral bioavailability in rat assessed as (E)-3-(4-(1-(2-(5-chloropyrimidin-2-yl)-3-cyclopentyl-1-methyl-1H-indole-6-carboxamido)cyclobutanecarboxamido)-2-ethoxyphenyl)acrylic acid at 10 mg/kg using 10.6% PEG400, 5.4% Cremophor EL, 2.6% Labrasol, 1.4% Capmul MCM in water (80%) vehicle. The class given is ADME, organism-based. Particulars: in vivo.

Data set [6] is described as follows: Prodrug solubility in capmul. Format: ADME.
The nature of data set [7]: AUC in dog at 10 mg/kg, po using 10.6% PEG400, 5.4% Cremophor EL, 2.6% Labrasol, 1.4% Capmul MCM in water (80%) vehicle. Format: ADME, organism-based, Canis lupus familiaris. Details: dose 10 mg/kg, route oral. As to conditions: plasma.
Data set [8] relates to Rhesus monkey. Put plainly: Oral bioavailability in monkey assessed as (E)-3-(4-(1-(2-(5-chloropyrimidin-2-yl)-3-cyclopentyl-1-methyl-1H-indole-6-carboxamido)cyclobutanecarboxamido)-2-ethoxyphenyl)acrylic acid at 10 mg/kg using 10.6% PEG400, 5.4% Cremophor EL, 2.6% Labrasol, 1.4% Capmul MCM in water (80%) vehicle. Format: ADME, organism-based, Macaca mulatta. As to conditions: in vivo.

Data set [9] in a line: Prodrug solubility in Labrasol. The class given is ADME.
Data set [10] concerns Rhesus monkey. As to the kind of experiment: AUC in monkey assessed as (E)-3-(4-(1-(2-(5-chloropyrimidin-2-yl)-3-cyclopentyl-1-methyl-1H-indole-6-carboxamido)cyclobutanecarboxamido)-2-ethoxyphenyl)acrylic acid at 10 mg/kg using 10.6% PEG400, 5.4% Cremophor EL, 2.6% Labrasol, 1.4% Capmul MCM in water (80%) vehicle. Format: ADME, organism-based, Macaca mulatta, Plasma. Details: dose 10 mg/kg. As to conditions: in vivo.

For data set [11], the system named is Rattus norvegicus. As to the kind of experiment: AUC in rat plasma assessed as (E)-3-(4-(1-(2-(5-chloropyrimidin-2-yl)-3-cyclopentyl-1-methyl-1H-indole-6-carboxamido)cyclobutanecarboxamido)-2-ethoxyphenyl)acrylic acid at 10 mg/kg, po using 10.6% PEG400, 5.4% Cremophor EL, 2.6% Labrasol, 1.4% Capmul MCM in water (80%) vehicle. The class given is ADME, organism-based. Details: dose 10 mg/kg, route oral. Particulars: in vivo. The gist of the method: as §2

Data set [12] deals with Rattus norvegicus. Put plainly: AUC in rat assessed as (E)-3-(4-(1-(2-(5-chloropyrimidin-2-yl)-3-cyclopentyl-1-methyl-1H-indole-6-carboxamido)cyclobutanecarboxamido)-2-ethoxyphenyl)acrylic acid at 2 mg/kg, iv. As to conditions: in vivo. Format: ADME, organism-based, Plasma. Details: dose 2 mg/kg, route intravenous. The procedure, abridged:
as §1

The subject of data set [13] is Canis familiaris. Put plainly: AUC in dog assessed as (E)-3-(4-(1-(2-(5-chloropyrimidin-2-yl)-3-cyclopentyl-1-methyl-1H-indole-6-carboxamido)cyclobutanecarboxamido)-2-ethoxyphenyl)acrylic acid at 10 mg/kg using 10.6% PEG400, 5.4% Cremophor EL, 2.6% Labrasol, 1.4% Capmul MCM in water (80%) vehicle. Format: ADME, organism-based, Canis lupus familiaris, Plasma. Set-up: dose 10 mg/kg. Particulars: in vivo.

The test system of data set [14] is Rattus norvegicus. As to the kind of experiment: Cmax in rat plasma assessed as (E)-3-(4-(1-(2-(5-chloropyrimidin-2-yl)-3-cyclopentyl-1-methyl-1H-indole-6-carboxamido)cyclobutanecarboxamido)-2-ethoxyphenyl)acrylic acid at 10 mg/kg, po using 10.6% PEG400, 5.4% Cremophor EL, 2.6% Labrasol, 1.4% Capmul MCM in water (80%) vehicle. Format: ADME, organism-based. Details: dose 10 mg/kg, route oral. As to conditions: in vivo. The procedure, abridged:
as §2

The nature of data set [15]: Prodrug solubility in solutol. The class given is ADME.
For data set [16], the system named is Plasma. As to the kind of experiment: Prodrug conversion in rat plasma assessed as half life. The class given is ADME, cell-free. The gist of the method: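 Rat plasma (from centrifuged whole blood) was incubated with 2 µM compound at 37 °C. Samples were quenched 1:3 with acetonitrile/methanol 1:1, centrifuged and analysed by HPLC-PDA. Half-life was taken as 0.693/first-order rate of loss of the starting compound.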

Data set [17] deals with Rattus norvegicus. As to the kind of experiment: Volume of distribution at steady state in rat assessed as (E)-3-(4-(1-(2-(5-chloropyrimidin-2-yl)-3-cyclopentyl-1-methyl-1H-indole-6-carboxamido)cyclobutanecarboxamido)-2-ethoxyphenyl)acrylic acid at 2 mg/kg, iv. The class given is ADME, organism-based. Details: dose 2 mg/kg, route intravenous. As to conditions: in vivo. The gist of the method: as §1

Data set [18] in a line: Cmax in rat plasma at 10 mg/kg, po using 10.6% PEG400, 5.4% Cremophor EL, 2.6% Labrasol, 1.4% Capmul MCM in water (80%) vehicle. The class given is ADME, organism-based. Details: dose 10 mg/kg, route oral. As to conditions: plasma. The procedure, abridged:
as §2

Data set [19] relates to Rattus norvegicus. As to the kind of experiment: Half life in rat assessed as (E)-3-(4-(1-(2-(5-chloropyrimidin-2-yl)-3-cyclopentyl-1-methyl-1H-indole-6-carboxamido)cyclobutanecarboxamido)-2-ethoxyphenyl)acrylic acid at 2 mg/kg, iv. Format: ADME, organism-based. Set-up: dose 2 mg/kg, route intravenous. Particulars: in vivo. The gist of the method: as §1
In data set [20] the test system is Rattus norvegicus. Put plainly: AUC in rat assessed as (E)-3-(4-(1-(2-(5-chloropyrimidin-2-yl)-3-cyclopentyl-1-methyl-1H-indole-6-carboxamido)cyclobutanecarboxamido)-2-ethoxyphenyl)acrylic acid at 10 mg/kg, po using 10.6% PEG400, 5.4% Cremophor EL, 2.6% Labrasol, 1.4% Capmul MCM in water (80%) vehicle. Particulars: in vivo. Details: dose 10 mg/kg, route oral. The class given is ADME, organism-based, Plasma. The gist of the method:
as §2

For data set [21], the system named is Rattus norvegicus. As to the kind of experiment: AUC in rat plasma assessed as (E)-3-(4-(1-(2-(5-chloropyrimidin-2-yl)-3-cyclopentyl-1-methyl-1H-indole-6-carboxamido)cyclobutanecarboxamido)-2-ethoxyphenyl)acrylic acid at 10 mg/kg, po using 0.5% Methyl cellulose, 0.3% Tween-80, 1% N-methylpyrrolidone in water vehicle. The class given is ADME, organism-based. Details: dose 10 mg/kg, route oral. As to conditions: in vivo. The procedure, abridged:
as §2

Data set [22] concerns Rattus norvegicus. Put plainly: Cmax in rat plasma assessed as (E)-3-(4-(1-(2-(5-chloropyrimidin-2-yl)-3-cyclopentyl-1-methyl-1H-indole-6-carboxamido)cyclobutanecarboxamido)-2-ethoxyphenyl)acrylic acid at 10 mg/kg, po using 0.5% Methyl cellulose, 0.3% Tween-80, 1% N-methylpyrrolidone in water vehicle. As to conditions: in vivo. Format: ADME, organism-based. Set-up: dose 10 mg/kg, route oral. The gist of the method:
as §2

In data set [23] the test system is Rattus norvegicus. Put plainly: Total clearance in rat assessed as (E)-3-(4-(1-(2-(5-chloropyrimidin-2-yl)-3-cyclopentyl-1-methyl-1H-indole-6-carboxamido)cyclobutanecarboxamido)-2-ethoxyphenyl)acrylic acid at 2 mg/kg, iv. Particulars: in vivo.
The nature of data set [24]: Permeability across human Caco2 cells. Format: ADME, cell-based. As to conditions: Caco-2. In general terms: Caco-2 cells form a polarised layer with tight junctions and transporters.

Molecules are shown by their SMILES.

For the molecule `CCOc1cc(NC(=O)C2(NC(=O)c3ccc4c(C5CCCC5)c(-c5ncc(Cl)cn5)n(C)c4c3)CCC2)ccc1/C=C/C(=O)OCC(=O)N(C)C`, the F in data set [1] came out at 4%; in data set [5], 38%; in data set [8], 35%. Besides, the solubility is more than 200 mg/mL in [2], more than 100 mg/mL in data set [6], more than 200 mg/mL in data set [9] and more than 200 mg/mL in data set [15]. The MRT in data set [3] is 2.8 h. In addition, the AUC result in data set [4] is “BLD”; in data set [7], 0.69 µM·h; in data set [10], 26 µM·h; in [11] it was 38.5 µM·h; in data set [12], 10.5 µM·h; in data set [13] it was 11.5 µM·h. The Cmax came out at 9.2 µM in [14] and 0.02 µM in data set [18]. The figures for the t1/2 in [16] and in data set [19] were 1.43 h and 2.1 h, respectively. In addition, in data set [17], the Vdss was determined as 0.73 L/kg.
As to `CCOc1cc(NC(=O)C2(NC(=O)c3ccc4c(C5CCCC5)c(-c5ncc(Cl)cn5)n(C)c4c3)CCC2)ccc1/C=C/C(=O)O`, the MRT in data set [3] was 2.5 h. Moreover, the AUC in data set [20] is 19.3 µM·h; in [10], 53 µM·h; in data set [11], 7.5 µM·h; in data set [21], 25.5 µM·h; in data set [12] it was 20.1 µM·h; in [13], 76 µM·h. For the same molecule, the Cmax amounted to 7.4 µM in [22] and 2.1 µM in [14]. Further, in data set [23], the CL was determined as 2.6 mL/min/kg. For the same molecule, the Papp in [24] was 13 ×10⁻⁶ cm/s.

By solubility is commonly meant the concentration that dissolves in the medium under given conditions. What is called MRT is a mean duration of stay, worked out from the concentration-time curve. What is called AUC is concentration integrated over time. One may read the Cmax as the maximum level reached in the sampled fluid or tissue. A word on the Vdss: it is the apparent volume that relates the amount in the body to the concentration in plasma or blood. The term Papp denotes the rate of passage across a membrane or cell layer, normalised by area and donor concentration.
